Laboratory results taken from ChEMBL document CHEMBL1152748, “Inhibition of iNOS and COX-2 in human whole blood ex vivo and monocyte-macrophage J774 cells by a new group of aminothiopyrimidone derivatives” (Bioorg Med Chem, 2009).

What was measured:
[1] = molecular target: T1, Nitric oxide synthase, inducible (Mus musculus) (UniProt P29477); assay: Inhibition of iNOS in LPS-stimulated mouse J774 cells assessed as inhibition of nitric oxide generation at 10 uM; assay type: cell-based
T1 sequence (whole entry): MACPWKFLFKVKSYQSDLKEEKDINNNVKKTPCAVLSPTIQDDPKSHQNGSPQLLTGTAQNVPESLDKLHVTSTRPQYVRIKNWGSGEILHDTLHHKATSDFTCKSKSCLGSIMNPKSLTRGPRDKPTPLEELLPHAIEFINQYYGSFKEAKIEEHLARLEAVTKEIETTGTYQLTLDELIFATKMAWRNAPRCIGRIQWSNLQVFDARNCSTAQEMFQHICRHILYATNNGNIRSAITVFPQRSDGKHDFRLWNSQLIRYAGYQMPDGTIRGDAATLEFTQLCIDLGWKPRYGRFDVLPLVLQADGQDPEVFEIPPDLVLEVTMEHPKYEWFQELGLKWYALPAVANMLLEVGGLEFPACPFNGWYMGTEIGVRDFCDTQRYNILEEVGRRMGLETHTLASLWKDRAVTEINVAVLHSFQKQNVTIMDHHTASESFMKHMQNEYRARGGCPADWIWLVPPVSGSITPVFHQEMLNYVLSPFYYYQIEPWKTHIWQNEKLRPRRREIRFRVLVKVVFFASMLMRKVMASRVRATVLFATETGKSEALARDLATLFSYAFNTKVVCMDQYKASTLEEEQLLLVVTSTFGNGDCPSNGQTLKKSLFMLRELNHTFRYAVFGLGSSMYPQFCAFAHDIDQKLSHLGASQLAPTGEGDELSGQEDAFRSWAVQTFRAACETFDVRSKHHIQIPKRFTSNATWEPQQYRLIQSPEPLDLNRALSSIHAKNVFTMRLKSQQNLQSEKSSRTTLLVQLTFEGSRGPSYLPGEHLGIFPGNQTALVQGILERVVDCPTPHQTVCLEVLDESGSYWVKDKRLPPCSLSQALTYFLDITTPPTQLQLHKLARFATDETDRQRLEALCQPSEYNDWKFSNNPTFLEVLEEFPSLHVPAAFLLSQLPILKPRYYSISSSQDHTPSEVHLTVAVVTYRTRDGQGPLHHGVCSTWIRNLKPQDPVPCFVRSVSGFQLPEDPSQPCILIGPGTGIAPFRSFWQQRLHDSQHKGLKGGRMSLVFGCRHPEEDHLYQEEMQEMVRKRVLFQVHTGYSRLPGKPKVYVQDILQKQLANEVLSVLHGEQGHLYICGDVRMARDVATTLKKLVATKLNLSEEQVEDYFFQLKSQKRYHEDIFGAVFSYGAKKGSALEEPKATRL
Outline: (§1)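 J774 cells plated at 2.5×10^5 cells/ml, adhered 24 h, then given LPS 5 µg/ml for 72 h with compound at 10 µM (DMSO vehicle). Supernatant nitrite measured by Griess reaction, 10 min at room temperature, absorbance at 550 nm against sodium nitrite standard (detection limit 1 µM). NGMMA 500 µM served as control. Mean ± SEM, three experiments in triplicate.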

[2] = molecular target: T2, Prostaglandin G/H synthase 2 (Mus musculus) (UniProt Q05769); assay: Activation of COX2 in LPS-stimulated mouse J774 cells assessed as stimulation of PGE2 production by […]; assay type: cell-based; set-up: concentration or dose not given beside the values
T2 sequence (whole entry): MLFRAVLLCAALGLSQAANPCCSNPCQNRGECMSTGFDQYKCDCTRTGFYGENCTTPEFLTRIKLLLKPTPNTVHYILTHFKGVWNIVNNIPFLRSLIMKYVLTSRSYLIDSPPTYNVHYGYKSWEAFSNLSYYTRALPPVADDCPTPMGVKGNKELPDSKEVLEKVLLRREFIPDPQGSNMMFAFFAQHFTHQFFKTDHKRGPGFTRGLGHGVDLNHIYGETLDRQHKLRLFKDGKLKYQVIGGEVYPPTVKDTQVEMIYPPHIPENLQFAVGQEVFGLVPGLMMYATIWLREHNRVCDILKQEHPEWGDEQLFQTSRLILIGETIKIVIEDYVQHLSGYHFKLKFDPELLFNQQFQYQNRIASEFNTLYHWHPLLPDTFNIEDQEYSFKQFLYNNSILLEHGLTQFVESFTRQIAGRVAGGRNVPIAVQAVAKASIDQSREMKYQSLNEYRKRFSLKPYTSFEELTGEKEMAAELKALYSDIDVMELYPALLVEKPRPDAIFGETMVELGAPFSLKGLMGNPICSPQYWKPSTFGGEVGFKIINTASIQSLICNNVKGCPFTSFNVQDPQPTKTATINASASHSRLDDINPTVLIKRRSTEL
Outline: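 Mouse J774 monocyte-macrophages in DMEM/10% FCS, plated at 2.5×10^5 cells/ml and adhered 24 h. Stimulated with LPS 5 µg/ml for 72 h with compound (10 µM, DMSO vehicle). Supernatant PGE2 by competitive peroxidase EIA at 450 nm (50–6400 pg/ml) against vehicle control. Mean ± SEM, three experiments in triplicate.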

[3] = molecular target: T1, Nitric oxide synthase, inducible (Mus musculus); assay: Activation of iNOS in LPS-stimulated mouse J774 cells assessed as stimulation of nitric oxide generation at 10 uM; assay type: cell-based; outline: as §1
[4] = molecular target: T3, Prostaglandin G/H synthase 2 (Homo sapiens) (UniProt P35354); assay: Activation of COX2 in LPS-stimulated human whole blood assessed as stimulation of PGE2 production at 10 uM […]; assay type: tissue-based
T3 sequence (whole entry): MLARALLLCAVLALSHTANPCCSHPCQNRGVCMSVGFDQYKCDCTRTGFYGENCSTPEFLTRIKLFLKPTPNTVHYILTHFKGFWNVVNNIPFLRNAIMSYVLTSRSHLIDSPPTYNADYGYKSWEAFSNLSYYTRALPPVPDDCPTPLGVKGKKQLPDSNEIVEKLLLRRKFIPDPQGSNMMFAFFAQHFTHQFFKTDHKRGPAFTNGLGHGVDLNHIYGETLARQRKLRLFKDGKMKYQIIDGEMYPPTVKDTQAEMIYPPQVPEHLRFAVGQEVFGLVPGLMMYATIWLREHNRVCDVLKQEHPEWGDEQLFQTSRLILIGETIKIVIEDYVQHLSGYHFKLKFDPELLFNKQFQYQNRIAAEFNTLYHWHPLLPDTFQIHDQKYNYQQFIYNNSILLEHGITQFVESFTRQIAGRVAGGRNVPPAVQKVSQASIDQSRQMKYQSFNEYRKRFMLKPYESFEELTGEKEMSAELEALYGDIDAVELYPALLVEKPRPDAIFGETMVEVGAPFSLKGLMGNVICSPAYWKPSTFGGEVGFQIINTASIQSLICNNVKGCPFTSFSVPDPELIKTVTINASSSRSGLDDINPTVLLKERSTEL
Outline: (§2)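 Heparinized (10 IU) whole blood from young healthy volunteers, drawn 48 h after 300 mg oral aspirin to suppress platelet COX-1. 1 ml aliquots; compound added in DMSO (final 10 µM) before LPS 10 µg/ml, 24 h at 37 °C. Plasma stored at -70 °C, PGE2 by competitive peroxidase EIA at 450 nm (range 50–6400 pg/ml). Mean ± SEM, three experiments in triplicate.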

[5] = molecular target: T4, Prostaglandin G/H synthase 2 (Homo sapiens, UniProt P35354); assay: Inhibition of COX2 in LPS-stimulated human whole blood assessed as inhibition of PGE2 production by […]; assay type: tissue-based; outline: as §2
T4 sequence (P35354 whole entry): T3 sequence (whole entry)

[6] = molecular target: T3, Prostaglandin G/H synthase 2 (Homo sapiens); conditions: Blood, at 10 µM

inhibition [1] [%] | Activity [2] [%] | Activity [3] [%] | Activity [4] [%] | IC50 [5] [µM] | inhibition [6] [%] | SMILES
55 | – | – | – | – | – | Nn1c(SC(C(=O)O)c2ccccc2)nc2ccsc2c1=O (stereo unspecified)
– | 346 | 11 | 205 | – | – | Cc1sc2nc(SC(C(=O)O)c3ccccc3)n(N)c(=O)c2c1C (stereo unspecified)
50 | – | – | – | 5.8 | 88 | CC(Sc1nc2ccccc2c(=O)n1N)C(=O)O (stereo unspecified)
90 | – | – | – | – | – | COc1ccc2c(c1)c(CC(=O)O)c(C)n2C(=O)c1ccc(Cl)cc1
38 | – | – | – | 7 | 70 | Nn1c(SC(C(=O)O)c2ccccc2)nc2ccc(Br)cc2c1=O (stereo unspecified)
– | 52 | 10 | 6 | – | – | CC(Sc1nc2c(sc3ccccc32)c(=O)n1N)C(=O)O (stereo unspecified)
– | 250 | 52 | 90 | – | – | CC(Sc1nc2sc(-c3ccccc3)cc2c(=O)n1N)C(=O)O (stereo unspecified)
70 | – | – | – | – | 90 | Nn1c(SC2CCCCC2)nc2sc(-c3ccccc3)cc2c1=O
60 | – | – | – | – | 75 | Nn1c(Sc2ccc([N+](=O)[O-])cc2[N+](=O)[O-])nc2sc(-c3ccccc3)cc2c1=O
– | 180 | 35 | 28 | – | – | CC(Sc1nc2c([nH]c3ccccc32)c(=O)n1N)C(=O)O (stereo unspecified)
– | 30 | 5 | 21 | – | – | Nn1c(SC(C(=O)O)c2ccccc2)nc2ccccc2c1=O (stereo unspecified)
96 | – | – | – | – | – | Cc1ccc(-c2cc(C(F)(F)F)nn2-c2ccc(S(N)(=O)=O)cc2)cc1
100 | – | – | – | 3.4 | 100 | CS(=O)(=O)Nn1c(Sc2ccc([N+](=O)[O-])cc2[N+](=O)[O-])nc2sc(-c3ccccc3)cc2c1=O
